Assay results as given in article PMC8526403 (ACS chemical biology, 2021).
Entries after “also recorded” stand apart in the source; their conditions may differ.

Legend:
human FXa = human FXa (Homo sapiens, UniProt P01008); test: Anti-FXa activity; type: biochemical; conditions: for anti-FXa IC50: with antithrombin, 0–5000 ng/mL; for fold increase of anti-FXa IC50 compared to HSoligo 9: ratio of IC50 values
In short: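 Human FXa at 50 U/mL in PBS. Test compound dissolved in PBS at 0–5000 ng/mL, preincubated with antithrombin (35 μg/mL) for 2 min at 37 °C. FXa added for 4 min at 37 °C, then diluted S-2765 (1 mg mL−1). A405 read continuously for 5 min. Maximum slope divided by control maximum slope gives % FXa activity.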

factor IIa (FIIa) = factor IIa (FIIa) (Homo sapiens, UniProt P01008); test: Anti-FIIa activity; type: biochemical
Sequence of factor IIa (FIIa) (P01008 33-464): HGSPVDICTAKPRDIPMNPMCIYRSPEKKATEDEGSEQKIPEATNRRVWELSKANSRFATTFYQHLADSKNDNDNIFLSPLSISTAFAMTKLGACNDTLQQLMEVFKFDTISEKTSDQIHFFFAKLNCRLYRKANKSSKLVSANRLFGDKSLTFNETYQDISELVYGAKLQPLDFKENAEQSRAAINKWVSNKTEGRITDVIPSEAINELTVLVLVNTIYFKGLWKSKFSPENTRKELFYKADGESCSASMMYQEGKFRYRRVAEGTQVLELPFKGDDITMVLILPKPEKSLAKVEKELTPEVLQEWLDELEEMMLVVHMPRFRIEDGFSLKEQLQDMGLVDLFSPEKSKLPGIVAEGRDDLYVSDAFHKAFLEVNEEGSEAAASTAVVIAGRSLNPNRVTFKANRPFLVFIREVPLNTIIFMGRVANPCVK

[1] = test system: acetaminophen overdosed mice; conditions: acetaminophen overdose model; cited from earlier work
HMGB1 = target: T1, HMGB1 (Mus musculus, UniProt P63158); test: Binding of biotinylated oligosaccharides to HMGB1; conditions: biotinylated oligosaccharide, mouse liver lysate; for fold increase in binding to HMGB-1 compared to negative control NS6S 8-mer: Western band intensity
T1 sequence (P63158 1-215): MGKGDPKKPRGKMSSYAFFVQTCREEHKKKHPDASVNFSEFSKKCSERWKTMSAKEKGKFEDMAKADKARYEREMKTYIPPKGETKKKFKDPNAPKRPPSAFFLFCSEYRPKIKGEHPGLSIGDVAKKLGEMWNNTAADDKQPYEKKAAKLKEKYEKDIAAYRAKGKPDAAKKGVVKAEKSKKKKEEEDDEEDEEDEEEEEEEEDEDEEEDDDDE
In short: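 Biotinylated oligosaccharides (~20 nmol) were mixed with fresh mouse liver lysate containing HMGB1 in 20 mM HEPES, pH 7.2, 100 mM NaCl, 1% BSA. Incubation was overnight at 4 °C. Complexes were captured on streptavidin agarose and washed 5× in 20 mM HEPES/250 mM NaCl, pH 7.2. They were eluted in LDS buffer and blotted with rabbit monoclonal anti-HMGB1 plus HRP secondary. Bands were quantified densitometrically.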

3-OST-4 [2] = target: T2, 3-OST-4 (Homo sapiens, UniProt Q9Y661); test: 3-OST-4 modification of oligosaccharide substrates, anion exchange HPLC analysis; type: biochemical; conditions: for sulfation by 3-OST-4 (in words): HPLC analysis of substrate with or without 3-OST-4 modification
T2 sequence (Q9Y661 163-456): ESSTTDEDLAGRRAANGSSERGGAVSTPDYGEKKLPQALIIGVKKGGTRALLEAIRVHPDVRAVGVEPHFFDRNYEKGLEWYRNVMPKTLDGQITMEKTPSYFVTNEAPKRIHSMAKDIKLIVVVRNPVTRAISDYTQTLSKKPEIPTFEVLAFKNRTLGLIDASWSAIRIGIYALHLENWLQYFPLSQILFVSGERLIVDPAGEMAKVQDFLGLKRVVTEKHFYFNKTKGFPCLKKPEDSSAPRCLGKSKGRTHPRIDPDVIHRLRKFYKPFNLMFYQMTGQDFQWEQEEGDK
In short: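 Recombinant human 3-OST-4 (E163–K456) was expressed in Sf9 insect cells and purified on heparin then Ni-Sepharose. Oligosaccharide substrates were incubated overnight at 37 °C with PAPS and 3-OST-4 (0.8 mg mL−1 stock) in 50 mM Tris, pH 7.2, with 2 mM CaCl2. For the 8-mer substrate C, 2 mM MnCl2 was also present. Conversion was followed by anion exchange HPLC.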

3-OST-4 [3] = target: T2, 3-OST-4; test: Reactivity of 12-mers and HS to 3-OST-4 modification; type: biochemical; conditions: 12-mer substrates compared to HS polysaccharide
In short: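 Each 12-mer (10 μg) was incubated with 3-OST-4 (5 μL of 0.8 mg mL−1 stock) in 100 μL of 50 mM Tris-HCl, pH 7.5. The reaction contained [35S]PAPS (5 μM, 1.2 × 10^5 cpm) and ran 1 h at 37 °C. Product was recovered on DEAE and 35S counted as cpm. A no-substrate reaction served as background.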

tau protein = tau protein (Homo sapiens, UniProt P10636); test: Binding of biotinylated oligosaccharides to Cy5-labeled tau; conditions: biotinylated oligosaccharide
Sequence of tau protein (P10636 1-441 isoform P10636-8): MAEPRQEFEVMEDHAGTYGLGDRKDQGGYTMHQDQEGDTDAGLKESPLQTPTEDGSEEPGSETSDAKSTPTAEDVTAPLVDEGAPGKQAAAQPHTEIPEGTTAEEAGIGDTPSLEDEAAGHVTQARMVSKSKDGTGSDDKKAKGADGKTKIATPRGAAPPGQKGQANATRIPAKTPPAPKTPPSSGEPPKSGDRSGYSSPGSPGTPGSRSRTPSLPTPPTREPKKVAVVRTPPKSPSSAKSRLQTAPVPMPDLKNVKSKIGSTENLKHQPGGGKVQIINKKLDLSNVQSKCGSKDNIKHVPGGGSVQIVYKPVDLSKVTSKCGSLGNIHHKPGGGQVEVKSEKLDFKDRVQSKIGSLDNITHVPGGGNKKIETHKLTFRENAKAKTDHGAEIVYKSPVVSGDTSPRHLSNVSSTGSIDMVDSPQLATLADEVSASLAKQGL
In short: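 Biotinylated oligosaccharides (~10 nmol) were incubated overnight at 4 °C with Cy5-labeled tau (5 μg) in 20 mM HEPES, pH 7.2, 100 mM NaCl, 1% BSA. Complexes were captured on streptavidin agarose and washed 3× in HEPES/250 mM NaCl, then 2× in PBS. Tau was released with heparin lyases II (14 μg) and III (20 μg) over 4 h at RT. Released tau was resolved on 4–12% Bis-Tris gels, read by fluorescence scanning and quantified.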

[4] = test system: acetaminophen overdosed mice; test: Hepatoprotection in acetaminophen overdosed mice; type: in vivo, mouse

Sequence of human FXa (P01008 33-464): as the sequence (P01008 33-464) above

Row | Substance | anti-FXa IC50 (human FXa) | anti-IIa IC50 (factor IIa (FIIa)) | reactivity toward 3-OST-4 modification (in words) (3-OST-4 [3]) | further results
1 | GlcNS6S-GlcA-GlcNS6S-GlcA2S-GlcNS3S6S-IdoA2S-GlcNS-GlcA-pNP [HSoligo 9] | 22.5 ng/mL | no inhibition |  | 
2 | GlcNS6S-GlcA-GlcNS3S6S-IdoA2S-GlcNS6S-IdoA2S-GlcNS6S-IdoA2S-GlcNS6S-IdoA2S-GlcNS6S-IdoA2S-GlcNS6S-IdoA2S-GlcNS6S-IdoA2S-GlcNS6S-GlcA-Biotin [18-mer AXa] |  |  |  | hepatoprotection effect [1]: does not display the hepatoprotection effect
3 | GlcNS6S-GlcA-GlcNS6S-GlcA2S-GlcNS3S6S-GlcA-pNP [HSoligo 4] | 311.4 ng/mL | no inhibition |  | fold increase of anti-FXa IC50 compared to HSoligo 9 (human FXa): 6.9 fold; fold increase in binding to HMGB-1 compared to negative control NS6S 8-mer (HMGB1): 6 fold
4 | GlcNS-GlcA-GlcNS-GlcA2S-GlcNS-GlcA-pNP [6-mer substrate D] |  |  |  | sulfation by 3-OST-4 (in words) (3-OST-4 [2]): nearly quantitatively converted
5 | GlcNS-GlcA-GlcNS-GlcA2S-GlcNS-GlcA2S-pNP [6-mer substrate E] |  |  |  | sulfation by 3-OST-4 (in words) (3-OST-4 [2]): highly reactive
6 | GlcNS6S-(GlcA-GlcNS6S)5-GlcA-pNP [12-mer NS6S] |  |  | not substrates | 
7 | GlcNAc-(GlcA-GlcNAc)5-GlcA-pNP [12-mer NAc] |  |  | not substrates | 
8 | GlcNS-GlcA-(GlcNS-IdoA2S)4-GlcNSGlcA-pNP [12-mer NS2S] |  |  | preferably sulfates | 
9 | GlcNS-(GlcA-GlcNS)5-GlcA-pNP [12-mer NS] |  |  | Lower reactivity | 
10 | GlcNS6S-GlcA-GlcNS6S-GlcA2S-GlcNS3S6S-GlcA2S-GlcNS3S6S-GlcA2S-pNP [HSoligo 7] | 79.5 ng/mL | lacks anti-FIIa activity; also recorded: no inhibition |  | fold increase of anti-FXa IC50 compared to HSoligo 9 (human FXa): 3.5 fold; extent of binding to HMGB1 relative to positive control 18-mer AXa (in words) (HMGB1): comparable to that of 18-mer AXa; fold increase in binding to HMGB-1 compared to negative control NS6S 8-mer (HMGB1): 15 fold; binding to tau, fold higher than 8-mer NS6S (tau protein): 2 fold; binding to tau, fold higher than HSoligo 4 (tau protein): 4 fold; level of binding to tau relative to 18-mer AXa (in words) (tau protein): comparable to 18-mer AXa; hepatoprotection: plasma level of alanine aminotransferase (ALT) [4]: did not find a decrease
11 | GlcNS-GlcA-GlcNS-GlcA2S-GlcNS3S-IdoA2S-GlcNS-GlcA-pNP [HSoligo 8] | no inhibition | no inhibition |  | 
12 | GlcNS-GlcA-GlcNS-GlcA-GlcNS-IdoA2S-GlcNS-GlcA-pNP [8-mer substrate B] |  |  |  | sulfation by 3-OST-4 (in words) (3-OST-4 [2]): failed to sulfate
13 | GlcNS6S-GlcA-(GlcNS6S-IdoA2S)4-GlcNS6S-GlcA-pNP [12-mer NS2S6S] |  |  | not substrates | 
14 | GlcNS-GlcA-GlcNS-IdoA2S-GlcNS-IdoA2S-GlcNS-GlcA-pNP [8-mer substrate C] |  |  |  | substrate converted to 3-O-sulfated product after 3-OST-4 modification (3-OST-4 [2]; HPLC, conversion to HSoligo 1): about 71%
15 | GlcNS6S-GlcA-GlcNS6S-GlcA2S-GlcNS3S6S-GlcA2S-pNP [HSoligo 5] | 154.4 ng/mL | no inhibition |  | 
